Ki data for two compounds are collected here from BindingDB's records for doi:10.1021/ml100053y (2010).

The experiment addresses T1, 5-hydroxytryptamine receptor 1A (Homo sapiens, UniProt P08908).
T1 sequence (P08908 whole entry): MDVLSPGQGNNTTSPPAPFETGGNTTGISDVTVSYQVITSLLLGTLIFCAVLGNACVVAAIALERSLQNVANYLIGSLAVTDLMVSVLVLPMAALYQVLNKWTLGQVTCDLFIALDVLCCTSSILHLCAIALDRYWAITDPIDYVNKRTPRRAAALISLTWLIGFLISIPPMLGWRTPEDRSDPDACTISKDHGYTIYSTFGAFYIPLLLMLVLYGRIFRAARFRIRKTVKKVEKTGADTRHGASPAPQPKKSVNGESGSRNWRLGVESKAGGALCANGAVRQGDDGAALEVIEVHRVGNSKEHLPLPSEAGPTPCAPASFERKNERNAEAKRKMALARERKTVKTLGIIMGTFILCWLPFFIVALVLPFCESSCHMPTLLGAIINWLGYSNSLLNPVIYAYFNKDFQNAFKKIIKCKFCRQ
The experiment in a line: Displacement of [3H]8-OH-DPAT from human 5HT1A receptor expressed in EBNA gene-positive HEK293 cells after 120 mins. The method in brief: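 Radioligand competition binding with [3H]-8-hydroxy-DPAT on membranes from transfected HEK-293 EBNA cells expressing h5-HT1AR. Buffer was 50 mM Tris-HCl, 0.5 mM MgSO4, pH 7.4. Ki was obtained from IC50 by the Cheng-Prusoff equation. Values are means ± SEM of 2–4 independent experiments, each run in triplicate.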
Background: Loss of bound radioactivity is the signal in a displacement assay; it reports binding, not function.

Regarding `O=c1n(CCCCN2CCN(c3cccc4ccccc34)CC2)c(O)c2n1CCC2` [2-[4-(4-Naphthalen-1-yl-piperazin-1-yl)-butyl]-tetrahydro-pyrrolo[1,2-c]imidazole-1,3-dione], the affinity corresponds to a Ki of 2.4 nM.

In the case of `CN(C)S(=O)(=O)c1ccc2cccc(N3CCN(CCCCn4c(O)c5n(c4=O)CCC5)CC3)c2c1` [8-{4-[4-(1,3-Dioxotetrahydro-1H-pyrrolo[1,2-c]imidazol-2(3H)-yl)butyl]piperazin-1-yl}-N,N-dimethylnaphthalene-2-sulfonamide], affinity was put at a Ki of 2.4 nM.
